Assay [1] deals with Acanthamoeba castellanii. Put plainly: Anti-amoebic activity against Acanthamoeba castellanii ATCC 50491 assessed as inhibition of amoebic growth incubated for 48 hrs by resazurin dye based microtiter plate analysis. In kind it is functional. A digest of the protocol:
(§1)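 Trophozoites kept axenically in PYG medium at 28 °C, grown to confluence for 48 h, then diluted to 5 × 10^4 trophozoites/mL (1 × 10^4 cells per well). Azoles added from DMSO stocks via PYG to final 0.03125–64 μg/mL (twofold series); 1% DMSO controls. Incubated 48 h at 28 °C, then 0.02% resazurin added for a further 48 h. Purple-to-pink change scored as respiring cells; MIC in triplicate.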
Background: Resazurin is reduced to fluorescent resorufin, in cell work by metabolically active cells.

The subject of another assay is Acanthamoeba polyphaga. Description: Anti-amoebic activity against Acanthamoeba polyphaga ATCC 30461 assessed as inhibition of amoebic growth incubated for 48 hrs by resazurin dye based microtiter plate analysis. It is filed as functional. A digest of the protocol:
as §1

The nature of assay [2]: Catalytic inhibition of Acanthamoeba castellanii CYP51 expressed in Escherichia coli HMS-174 (DE3) cells assessed as inhibition of substrate induced 14alpha-demthylation using obtusifoliol as substrate incubated for 1 hr in presence of NADPH-CYP450 reductase by RP-HPLC analysis.
The subject of assay [3] is Acanthamoeba castellanii. Description: Catalytic inhibition of Acanthamoeba castellanii CYP51 expressed in Escherichia coli HMS-174 (DE3) cells assessed as inhibition of substrate induced 14alpha-demthylation using obtusifoliol as substrate at […] incubated for 1 hr in presence of NADPH-CYP450 reductase by RP-HPLC analysis relative to control. As to conditions: dose 1.5 µM.

Assay [4] deals with Acanthamoeba castellanii. Put plainly: Substrate activity at Acanthamoeba castellanii CYP51 expressed in Escherichia coli HMS-174 (DE3) cells assessed as Kcat measured after 20 mins by Michaelis-Menten analysis. Put shortly:
(§2)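 Full-length His6-tagged CYP51, purified by Ni-NTA, Q- and CM-Sepharose, reconstituted with rat CPR (0.5 μM P450, 2 μM CPR), 37 °C. […] Rates as nmol product/min/nmol P450 vs total substrate, fitted to Michaelis–Menten hyperbola; triplicate, mean ± SD.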

In assay [5] the test system is Acanthamoeba castellanii. Put plainly: Substrate activity at Acanthamoeba castellanii CYP51 expressed in Escherichia coli HMS-174 (DE3) cells assessed as Km measured after 20 mins by Michaelis-Menten analysis. Put shortly:
as §2

Assay [6] deals with Acanthamoeba castellanii. Put plainly: Substrate activity at Acanthamoeba castellanii CYP51 expressed in Escherichia coli HMS-174 (DE3) cells assessed as Kcat/Km measured after 20 mins by Michaelis-Menten analysis. Put shortly:
as §2

Assay [7] is described as follows: Binding affinity to Acanthamoeba castellanii CYP51 expressed in Escherichia coli HMS-174 (DE3) cells assessed as dissociation constant by UV-Visible spectrophotometry.
Assay [8] concerns Acanthamoeba castellanii. Description: Substrate activity at Acanthamoeba castellanii CYP51 expressed in Escherichia coli HMS-174 (DE3) cells assessed as Km measured after 60 sec by Michaelis-Menten analysis. A digest of the protocol: as §2
Assay [9] relates to Acanthamoeba castellanii. Put plainly: Substrate activity at Acanthamoeba castellanii CYP51 expressed in Escherichia coli HMS-174 (DE3) cells assessed as Kcat measured after 60 sec by Michaelis-Menten analysis. A digest of the protocol:
as §2

Assay [10] deals with Acanthamoeba castellanii. Put plainly: Substrate activity at Acanthamoeba castellanii CYP51 expressed in Escherichia coli HMS-174 (DE3) cells assessed as Kcat/Km measured after 60 sec by Michaelis-Menten analysis. Put shortly:
as §2

The source made the active and inactive calls.

For the compound `O=C(N[C@@H](Cn1ccnc1)c1ccc(Cl)cc1Cl)c1ccc(-c2nnc(-c3ccccc3)o2)cc1`, the MIC (usually the smallest concentration in the dilution series that meets the test's criterion for growth inhibition) was 4 µM in the assay with Acanthamoeba castellanii [1] and > 64 µg/mL in the assay on Acanthamoeba polyphaga.

As for `FC(F)(F)c1ccc(N(c2cccnc2)C2CCN(c3ccc(C(F)(F)F)cn3)CC2)cc1`, in assay [2], the IC50 (as a rule, the concentration that gives 50% inhibition) worked out at 1300 nM.

With `O=C([C@@H](c1ccc(Cl)cc1)c1cccnc1)N1CCN(c2ccc(C(F)(F)F)cc2)CC1`, in assay [2], the concentration for half-maximal inhibition (IC50) was 5500 nM.

On to `O=C(N[C@@H](Cn1ccnc1)c1ccc(-c2ccc(F)cc2)cc1F)c1ccc(-c2nnc(-c3ccccc3)o2)cc1`, for which the MIC with Acanthamoeba castellanii [1] and in the assay on Acanthamoeba polyphaga was > 64 µg/mL throughout.

Consider `CC(=O)N1CCN(c2ccc(OCC3COC(Cn4ccnc4)(c4ccc(Cl)cc4Cl)O3)cc2)CC1` (stereo not given), for which, in the assay with Acanthamoeba castellanii [3], the inhibition (commonly the drop in the measured response relative to a control, in per cent) is “inactive”.

Take `CC(C)(C#N)c1cc(Cn2cncn2)cc(C(C)(C)C#N)c1`: in the assay with Acanthamoeba castellanii [3], the inhibition entry was “inactive”.

`CC[C@@H]([C@H](C)O)n1ncn(-c2ccc(N3CCN(c4ccc(OC[C@@H]5CO[C@@](Cn6cncn6)(c6ccc(F)cc6F)C5)cc4)CC3)cc2)c1=O`: in the assay with Acanthamoeba castellanii [3], the inhibition result was “inactive”.

Take `C[C@@H](c1nc(-c2ccc(C#N)cc2)cs1)[C@](O)(Cn1cncn1)c1ccc(F)cc1F`: the inhibition entry with Acanthamoeba castellanii [3] was “inactive”.

Take `Clc1ccc(COC(Cn2ccnc2)c2ccc(Cl)cc2Cl)c(Cl)c1` (stereo not given): the inhibition in the assay with Acanthamoeba castellanii [3] is 25%.

Turning to `Clc1ccccc1C(c1ccccc1)(c1ccccc1)n1ccnc1`, the inhibition in the assay on Acanthamoeba castellanii [3] is 82%.

On to `N#Cc1ccc(C(c2ccc(C#N)cc2)n2cncn2)cc1`, for which the inhibition result in the assay on Acanthamoeba castellanii [3] is “inactive”.

Turning to `CC(C)=CCC[C@@H](C)[C@H]1CC[C@@]2(C)C3=C(CC[C@]12C)[C@@]1(C)CC[C@H](O)C(C)(C)[C@@H]1CC3` [LANOSTEROL], the turnover number (kcat) (in general, the number of substrate molecules converted per active site and unit of time at saturation) with Acanthamoeba castellanii [4] was 0.102 s⁻¹. Further, in the assay with Acanthamoeba castellanii [5], the Km (as a rule, the concentration of substrate that gives half-maximal velocity) is 52 µM. Moreover, the kcat/Km – broadly, the turnover number divided by the Michaelis constant – in the assay with Acanthamoeba castellanii [6] was 2000 M⁻¹ s⁻¹. In addition, the Kd (commonly the concentration at which binding is half-saturated) in assay [7] is 1220 nM.

As to `C=C(CC[C@@H](C)[C@H]1CC[C@@]2(C)C3=C(CC[C@]12C)[C@@]1(C)CC[C@H](O)[C@@H](C)[C@@H]1CC3)C(C)C` [OBTUSIFOLIOL], in the assay with Acanthamoeba castellanii [8], the Michaelis constant (Km) was 2.7 µM. For the same compound, the turnover number (kcat) with Acanthamoeba castellanii [9] was determined as 0.513 s⁻¹. The kcat/Km with Acanthamoeba castellanii [10] was 190000 M⁻¹ s⁻¹. Moreover, in [7], the Kd is 30 nM.

Turning to `O[C@@](Cn1cnnn1)(c1ccc(F)cc1F)C(F)(F)c1ccc(-c2ccc(OCC(F)(F)F)cc2)cn1` [OTESECONAZOLE], the MIC in the assay on Acanthamoeba castellanii [1] amounted to 0.057 µM; with Acanthamoeba polyphaga, 0.114 µM.

As to `C[C@@H](c1ncncc1F)[C@](O)(Cn1cncn1)c1ccc(F)cc1F` [VORICONAZOLE], the IC50 in [2] was found to be 450 nM. In addition, the MIC in the assay on Acanthamoeba castellanii [1] was 0.09 µM; in the assay with Acanthamoeba polyphaga, 0.75 µM. Moreover, the inhibition in the assay on Acanthamoeba castellanii [3] came to 85%.

`N#Cc1ccc(COc2ccc(C#Cc3ccc(C(F)(F)[C@](O)(Cn4cnnn4)c4ccc(F)cc4F)nc3)cc2)cc1` [VT-1598]: the half-inhibitory concentration (IC50) in assay [2] was 250 nM. In addition, the values for the MIC with Acanthamoeba castellanii [1] and in the assay on Acanthamoeba polyphaga were 0.077 µM and 0.425 µM, respectively.

Values taken from ChEMBL document CHEMBL5543170, “Identification of Potent and Selective Inhibitors of Acanthamoeba: Structural Insights into Sterol 14α-Demethylase as a Key Drug Target” (J Med Chem, 2024).
